Experiments:
[1] = tested on: Rattus norvegicus; assay: Urinary excretion in rat assessed as radioactivity at 10 mg/kg, iv after 24 h; assay type: ADME, organism-based, Urine; set-up: dose 10 mg/kg, route intravenous; details: in vivo
Summary of the method: (§1)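 Rats were dosed i.v. via the tail vein with [14C]CS-023 at 10 mg/kg (4.58 MBq/kg) in saline, then kept in individual metabolic cages for separate urine and feces collection over 7 days. Samples up to 24 h were collected at around 4°C into 0.5 M MOPS pH 6.0, and feces were homogenized. Radioactivity was measured by liquid scintillation counting. Parent drug and metabolite were apportioned by silica TLC (3% NaCl:acetonitrile 2:1) with imaging-plate analysis. n=4.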

[2] = tested on: Rattus norvegicus; assay: Fecal excretion in rat assessed as radioactivity at 10 mg/kg, iv after 24 h; assay type: ADME, organism-based; set-up: dose 10 mg/kg, route intravenous; details: in vivo; summary of the method: as §1

Activity [1]: 31.4%
Activity [2]: 1.3%
SMILES: C[C@@H]1[C@H]([C@H](C(=O)O)[C@@H](C)O)N=C(C(=O)O)[C@H]1S[C@H]1C[C@@H](C(=O)N2CC[C@H](NC(=O)CNC(=N)N)C2)N(C)C1

Reference: ChEMBL document CHEMBL1142153, “Pharmacokinetics and disposition of CS-023 (RO4908463), a novel parenteral carbapenem, in animals” (Antimicrob Agents Chemother, 2007)
